ChEMBL document CHEMBL4396880, “Development of Small-Molecules Targeting Receptor Activator of Nuclear Factor-κB Ligand (RANKL)-Receptor Activator of Nuclear Factor-κB (RANK) Protein-Protein Interaction by Structure-Based Virtual Screening and Hit Optimization” (J Med Chem, 2019)
The source made the active and inactive calls. No cut-off for these calls is given here.

Legend:
[1] = target: T1, Tumor necrosis factor ligand superfamily member 11/11A (Mus musculus) (UniProt O35235+O35305); test: Inhibition of RANKL-RANK protein-protein interaction in C57/BL6 mouse bone marrow macrophage assessed as suppression of M-CSF/mRANKL-induced osteoclastogenesis by measuring reduction in NFATc1 mRNA level measured after 3 days by Trizol-reagent-based qRT-PCR analysis
Outline: (§1)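 BMMs were treated with graded compound concentrations during RANKL-driven osteoclastogenesis. On day 3 of culture, NFATc1, TRAP and cathepsin K transcripts were quantified by real-time PCR.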

[2] = target: T1, Tumor necrosis factor ligand superfamily member 11/11A (Mus musculus); test: Inhibition of RANKL-RANK protein-protein interaction in C57/BL6 mouse bone marrow macrophage assessed as suppression of M-CSF/mRANKL-induced osteoclastogenesis by measuring reduction in TRAP mRNA level measured after 3 days by Trizol-reagent-based qRT-PCR analysis; outline: as §1
[3] = target: T1, Tumor necrosis factor ligand superfamily member 11/11A (Mus musculus); test: (§2) Inhibition of RANKL-RANK protein-protein interaction in C57/BL6 mouse bone marrow macrophage assessed as suppression of M-CSF/mRANKL-induced osteoclast differentiation by measuring decrease in multinucleated TRAP+ cells at 10 uM supplemented with fresh medium containing compounds every 2 days for 5 to 6 days by TRAP staining-based microscopic analysis relative to control; format: cell-based
Outline: (§3)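 Bone marrow macrophages were exposed to the test compound at the indicated concentrations for 5 days under M-CSF/RANKL stimulation. TRAP-positive multinucleated cells were then counted as the measure of osteoclast formation.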

[4] = target: T1, Tumor necrosis factor ligand superfamily member 11/11A (Mus musculus); test: as §2, with “5” for “10”; format: cell-based; outline: as §3
[5] = target: T1, Tumor necrosis factor ligand superfamily member 11/11A (Mus musculus); test: as §2, with “cells” for “cells at 10 uM”, “analysis” for “analysis relative to control”; format: cell-based; outline: as §3
[6] = target: T2, Tumor necrosis factor ligand superfamily member 11/11A (Mus musculus, UniProt O35235+O35305); test: as above; format: cell-based; outline: as §3
T2 sequence (O35235 whole entry): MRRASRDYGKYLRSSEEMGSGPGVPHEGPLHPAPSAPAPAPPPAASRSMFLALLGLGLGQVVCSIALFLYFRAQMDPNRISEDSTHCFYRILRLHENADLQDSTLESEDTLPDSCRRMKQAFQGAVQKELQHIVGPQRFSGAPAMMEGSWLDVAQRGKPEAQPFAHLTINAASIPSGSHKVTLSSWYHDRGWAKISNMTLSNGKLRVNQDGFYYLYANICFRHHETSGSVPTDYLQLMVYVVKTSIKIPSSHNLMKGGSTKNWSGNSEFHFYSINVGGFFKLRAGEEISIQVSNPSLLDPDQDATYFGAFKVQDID
T2 sequence (O35305 whole entry): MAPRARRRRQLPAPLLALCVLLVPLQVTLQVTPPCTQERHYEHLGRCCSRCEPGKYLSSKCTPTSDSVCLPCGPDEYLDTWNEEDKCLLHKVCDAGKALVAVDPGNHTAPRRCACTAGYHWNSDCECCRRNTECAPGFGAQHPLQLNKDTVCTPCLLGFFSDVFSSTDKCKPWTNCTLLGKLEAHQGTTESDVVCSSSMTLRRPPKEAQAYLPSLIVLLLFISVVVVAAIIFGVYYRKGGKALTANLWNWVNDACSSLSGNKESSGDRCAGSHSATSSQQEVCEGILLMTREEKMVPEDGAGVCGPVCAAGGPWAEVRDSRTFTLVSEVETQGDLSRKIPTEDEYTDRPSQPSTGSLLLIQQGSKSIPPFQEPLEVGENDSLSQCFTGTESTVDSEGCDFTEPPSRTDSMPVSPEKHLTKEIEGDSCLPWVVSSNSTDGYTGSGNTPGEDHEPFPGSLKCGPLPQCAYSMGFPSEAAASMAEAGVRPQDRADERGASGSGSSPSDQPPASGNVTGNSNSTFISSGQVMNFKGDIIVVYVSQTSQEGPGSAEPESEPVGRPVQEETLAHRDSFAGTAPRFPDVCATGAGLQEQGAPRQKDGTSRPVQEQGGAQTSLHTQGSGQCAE

[7] = target: T1, Tumor necrosis factor ligand superfamily member 11/11A (Mus musculus); test: Inhibition of RANKL-RANK protein-protein interaction in C57/BL6 mouse bone marrow macrophage assessed as suppression of M-CSF/mRANKL-induced osteoclastogenesis by measuring reduction in TRAP activity at 5 uM measured after 3 days by colorimetric assay relative to control
Outline: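 BMMs were incubated with the test compound at 5 μM, together with RANKL (50 ng/mL) and M-CSF (20 ng/mL), for 3 days. Osteoclastogenesis was then read out as tartrate-resistant acid phosphatase (TRAP) activity.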

[8] = target: T1, Tumor necrosis factor ligand superfamily member 11/11A (Mus musculus); test: Inhibition of RANKL-RANK protein-protein interaction in C57/BL6 mouse bone marrow macrophage assessed as suppression of M-CSF/mRANKL-induced osteoclastogenesis by measuring reduction in cathepsin K mRNA level measured after 3 days by Trizol-reagent-based qRT-PCR analysis; outline: as §1
BMDM = test: Cytotoxicity against M-CSF-stimulated C57/BL6 mouse bone marrow macrophages assessed as reduction in cell viability up to 10 uM measured after 2 days by MTT assay; format: cell-based; conditions: 48 h
[9] = target: T3, Tumor necrosis factor ligand superfamily member 11 (Homo sapiens, UniProt O14788); test: Binding affinity to human RANKL by surface plasmon resonance analysis
T3 sequence (O14788 whole entry): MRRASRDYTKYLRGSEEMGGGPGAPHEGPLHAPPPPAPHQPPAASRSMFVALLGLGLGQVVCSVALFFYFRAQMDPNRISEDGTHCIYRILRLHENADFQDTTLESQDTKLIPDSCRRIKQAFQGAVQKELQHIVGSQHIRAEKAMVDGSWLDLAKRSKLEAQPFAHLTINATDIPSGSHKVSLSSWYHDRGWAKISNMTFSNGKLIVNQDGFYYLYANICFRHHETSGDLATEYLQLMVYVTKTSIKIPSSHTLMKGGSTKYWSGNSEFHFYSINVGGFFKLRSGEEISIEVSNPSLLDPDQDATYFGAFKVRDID

[10] = target: T4, Tumor necrosis factor ligand superfamily member 11 (Homo sapiens) (UniProt O14788); test: (§4) Inhibition of RANK binding to human RANKL measured after 1 h by surface plasmon resonance analysis
T4 sequence (whole entry): T3 sequence (O14788 whole entry)

[11] = target: T3, Tumor necrosis factor ligand superfamily member 11; test: as §4
[12] = target: T1, Tumor necrosis factor ligand superfamily member 11/11A (Mus musculus); test: Inhibition of RANKL-RANK protein-protein interaction in C57/BL6 mouse bone marrow macrophage assessed as suppression of M-CSF/mRANKL-induced osteoclastogenesis by measuring reduction in cathepsin K mRNA level at 2.5 uM measured after 3 days by Trizol-reagent-based qRT-PCR analysis; outline: as §1
[13] = Cytotoxicity against M-CSF-stimulated C57/BL6 mouse bone marrow macrophages assessed as cell viability at 10 uM measured after 2 days by MTT assay (reference value: 100%); format: cell-based; conditions: M-CSF-stimulated bone marrow macrophages (BMDM), read-out: Activity
[14] = target: T1, Tumor necrosis factor ligand superfamily member 11/11A (Mus musculus); test: as §2, with “5” for “10”, “analysis” for “analysis relative to control”; format: cell-based; outline: as §3
[15] = target: T1, Tumor necrosis factor ligand superfamily member 11/11A (Mus musculus); test: as §2, with “nuclei size of F-actin ring formation” for “multinucleated TRAP+ cells”, “5” for “10”, “rhodamine phalloidin/DAPI” for “TRAP”, “analysis” for “analysis relative to control”; format: protein assay
[16] = target: T1, Tumor necrosis factor ligand superfamily member 11/11A (Mus musculus); test: as §2, with “nuclei number of F-actin ring formation” for “multinucleated TRAP+ cells”, “5” for “10”, “rhodamine phalloidin/DAPI” for “TRAP”, “analysis” for “analysis relative to control”; format: protein assay
Tumor necrosis factor = Tumor necrosis factor (Homo sapiens, UniProt P01375); test: Binding affinity to human TNFalpha by surface plasmon resonance analysis
Tumor necrosis factor, sequence (P01375 whole entry): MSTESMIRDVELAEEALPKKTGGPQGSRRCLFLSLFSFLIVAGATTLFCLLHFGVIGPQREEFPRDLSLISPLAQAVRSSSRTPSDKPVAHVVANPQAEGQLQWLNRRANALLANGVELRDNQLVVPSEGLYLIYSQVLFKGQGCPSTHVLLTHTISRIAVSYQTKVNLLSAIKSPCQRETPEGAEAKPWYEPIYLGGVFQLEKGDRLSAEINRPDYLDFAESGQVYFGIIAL

[17] = target: T1, Tumor necrosis factor ligand superfamily member 11/11A (Mus musculus); test: Inhibition of RANKL-RANK protein-protein interaction in C57/BL6 mouse bone marrow macrophage assessed as suppression of M-CSF/mRANKL-induced bone resorption at 1 to 5 uM measured after 2 days by toluidine blue staining-based confocal microscopic analysis
[18] = target: T1, Tumor necrosis factor ligand superfamily member 11/11A (Mus musculus); test: Inhibition of RANKL-RANK protein-protein interaction in C57/BL6 mouse bone marrow macrophage assessed as suppression of M-CSF/mRANKL-induced osteoclastogenesis by measuring reduction in TRAP mRNA level at 2.5 uM measured after 3 days by Trizol-reagent-based qRT-PCR analysis; outline: as §1
[19] = target: T1, Tumor necrosis factor ligand superfamily member 11/11A (Mus musculus); test: Inhibition of RANKL-RANK protein-protein interaction in C57/BL6 mouse bone marrow macrophage assessed as suppression of M-CSF/mRANKL-induced osteoclastogenesis by measuring reduction in NFATc1 mRNA level at 2.5 uM measured after 3 days by Trizol-reagent-based qRT-PCR analysis; outline: as §1
[20] = target: T1, Tumor necrosis factor ligand superfamily member 11/11A (Mus musculus); test: Inhibition of RANKL-RANK protein-protein interaction in C57/BL6 mouse bone marrow macrophage assessed as suppression of M-CSF/mRANKL-induced osteoclastogenesis by measuring reduction in NFATc1 expression measured after 3 days by Western blot analysis
[21] = target: T1, Tumor necrosis factor ligand superfamily member 11/11A (Mus musculus); test: Inhibition of RANKL-RANK protein-protein interaction in C57/BL6 mouse bone marrow macrophage assessed as suppression of M-CSF/mRANKL-induced osteoclastogenesis by measuring reduction in c-fos expression measured after 3 days by Western blot analysis

In the case of `Cc1cccc(C)c1NC(=O)C(Cc1c[nH]c2ccccc12)NC(=O)OCc1ccccc1` (racemic), the inhibition [1] is reported as “Dose-dependent effect”, the inhibition [2] is reported as “Dose-dependent effect” and the inhibition [3] is reported as 93.3%. For the same molecule, the inhibition [4] was 50%, the inhibition [5] was “Dose-dependent effect” and the IC50 [6] was 6.6 µM. The inhibition [7] was 54.9 to 68.4%, the inhibition [8] was “Dose-dependent effect” and the Activity (BMDM) was “Non-Toxic”. For the same molecule, the Kd [9] was 9.8 µM, the inhibition [10] was “Dose-dependent effect” and the IC50 [11] was 26.2 µM.
In the case of `Cc1cccc(C)c1NC(=O)C(Cc1c[nH]c2ccccc12)NCCCc1ccccc1` (racemic), the inhibition [5] is reported as “Dose-dependent effect”, the inhibition [7] is reported as 92.9% and the inhibition [12] is reported as “Active”. For the same molecule, the Kd [9] was 0.614 µM, the viability at 48 h, 10 µM [13] was 110% and the inhibition [14] was 100%. For the same molecule, the inhibition [15] was “Dose-dependent effect”, the inhibition [16] was “Dose-dependent effect” and the Kd (Tumor necrosis factor) was 93.6 µM. The inhibition [17] was “Active”, the inhibition [18] was “Active” and the inhibition [19] was “Active”. The inhibition [20] was “Dose-dependent effect” and the inhibition [21] was “Dose-dependent effect”.
